# Tests used:
# Assay type in all cases: functional
# [1] = system: Mus musculus; assay: Evaluated for reduction in spontaneous locomotor activity in mice at a dose of 5 mg/Kg
# Outline: (§1)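 Tail-vein injection in mice (0.1 mL/10 g; ethanol/emulphor/saline 1:1:18). Spontaneous locomotor activity counted as counts/10 min, per previously reported methods. Daily vehicle and Δ9-THC positive controls. Mean ± SEM; ANOVA with Dunnett's t test, p < 0.05 two-tailed.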
# [2] = system: Mus musculus; assay: Evaluated for reduction in spontaneous locomotor activity in mice at a dose of 3 mg/Kg; outline: as §1
# [3] = system: Mus musculus; assay: Tail-flick latency was determined at a concentration of 3 mg/Kg.
# Outline: (§2)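 Mice, drug suspended in ethanol/emulphor/saline (1:1:18) and given by tail-vein injection (0.1 mL/10 g). Antinociception measured as tail-flick latency (s). Vehicle and Δ9-THC positive controls run in each daily experiment. Data given as mean ± SEM. ANOVA with Dunnett's t test against control, p < 0.05 (two-tailed).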
# [4] = system: Mus musculus; assay: Evaluated for catalepsy activity in mice and percentage immobility was determined at a concentration of 0 mg/Kg.
# Outline: (§3)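 Mice, single tail-vein injection (0.1 mL/10 g) in ethanol/emulphor/saline (1:1:18). Catalepsy scored by ring test as % immobility, per previously reported methods. Vehicle and Δ9-THC positive-control groups run in each daily experiment. Mean ± SEM; ANOVA with Dunnett's t test versus control, p < 0.05 two-tailed.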
# [5] = system: Mus musculus; assay: Evaluated for catalepsy activity in mice and percentage immobility was determined at a concentration of 5 mg/Kg.; outline: as §3
# [6] = system: Mus musculus; assay: Evaluated for hypothermic activity in mice at a dose of 5 mg/Kg.
# Outline: (§4)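 Mice dosed by tail-vein injection (0.1 mL/10 g) in ethanol/emulphor/saline (1:1:18). Body temperature change (°C) measured by previously reported methods. Vehicle and Δ9-THC positive controls run each day. Mean ± SEM; ANOVA with Dunnett's t test versus control, p < 0.05 two-tailed.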
# [7] = system: Mus musculus; assay: Evaluated for reduction in spontaneous locomotor activity in mice, at a dose of 0 mg/Kg; outline: as §1
# [8] = system: Mus musculus; assay: Evaluated for catalepsy activity in mice and percentage immobility was determined at a concentration of 3 mg/kg.; outline: as §3
# [9] = system: Mus musculus; assay: Evaluated for hypothermic activity in mice at a dose of 3 mg/Kg.; outline: as §4
# [10] = system: Mus musculus; assay: Tail-flick latency was determined at a concentration of 0 mg/Kg.
# Outline: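 Antinociception in mice by tail-flick latency (s), per previously reported methods, after tail-vein injection (0.1 mL/10 g) in ethanol/emulphor/saline (1:1:18). Vehicle and Δ9-THC controls run daily. Mean ± SEM; ANOVA with Dunnett's t test, p < 0.05 two-tailed.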
# [11] = system: Mus musculus; assay: Evaluated for hypothermic activity in mice at a dose of 0 mg/Kg.; outline: as §4
# [12] = system: Mus musculus; assay: Tail-flick latency was determined at a concentration of 5 mg/Kg.; outline: as §2
# [13] = system: Mus musculus; assay: Evaluated for hypothermic activity in mice at a dose of 50 mg/Kg.; outline: as §4
# [14] = system: Mus musculus; assay: Evaluated for hypothermic activity in mice at a dose of 150 ug/Kg administered intraventricularly
# Outline: (§5)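 Intraventricular injection in mice, 5 μL volume, in ethanol/emulphor/saline (1:1:18) vehicle. Change in body temperature (°C) recorded by previously reported methods, with vehicle and Δ9-THC controls. Mean ± SEM; ANOVA with Dunnett's t test versus control, p < 0.05 two-tailed.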
# [15] = system: Mus musculus; assay: Evaluated for reduction in spontaneous locomotor activity in mice at a dose of 150 ug/Kg administered intraventricularly
# Outline: (§6)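 Mice given intraventricular injection of 5 μL in ethanol/emulphor/saline (1:1:18). Spontaneous locomotor activity recorded as counts/10 min by previously reported methods, alongside vehicle and Δ9-THC controls. Mean ± SEM; ANOVA with Dunnett's t test, p < 0.05 two-tailed.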
# [16] = system: Mus musculus; assay: Tail-flick latency was determined at a concentration of 0 ug/Kg administered intraventricularly
# Outline: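 Tail-flick latency (s) in mice after intraventricular injection (5 μL) of ethanol/emulphor/saline (1:1:18) vehicle, measured by previously reported methods. Mean ± SEM; ANOVA with Dunnett's t test, p < 0.05 two-tailed.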
# [17] = system: Mus musculus; assay: Tail-flick latency was determined at a concentration of 50 mg/Kg.; outline: as §2
# [18] = system: Mus musculus; assay: Evaluated for catalepsy activity in mice and percentage immobility was determined at a concentration of 50 mg/Kg.; outline: as §3
# [19] = system: Mus musculus; assay: Evaluated for hypothermic activity in mice at a dose of 0 ug/Kg administered intraventricularly; outline: as §5
# [20] = system: Mus musculus; assay: Evaluated for reduction in spontaneous locomotor activity in mice, at a dose of 0 ug/Kg administered intraventricularly; outline: as §6
# [21] = system: Mus musculus; assay: Evaluated for reduction in spontaneous locomotor activity in mice at a dose of 50 mg/Kg; outline: as §1
# [22] = system: Mus musculus; assay: Tail-flick latency was determined at a concentration of 150 ug/Kg administered intraventricularly
# Outline: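 Mice, injected intraventricularly in 5 μL of ethanol/emulphor/saline (1:1:18) vehicle. Doses given as μg amounts. Antinociception read as tail-flick latency (s), alongside vehicle control. Values reported as mean ± SEM. ANOVA with Dunnett's t test versus control, significance at p < 0.05 (two-tailed).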
compound,measurement,setting,value
CCCCCc1cc(O)c2c(c1)OC(C)(CNCC)[C@@H]1CC=C(C)CC21 (stereo partly specified),Spont activity,[1],35 Counts 10min-1
same,Spont activity,[2],35 Counts 10min-1
same,Tail flick latency,[3],<2.8 s
same,Immobility,[4],13%
same,Immobility,[5],16%
same,Temperature,[6],-0.7 °C
same,Spont activity,[7],52 Counts 10min-1
same,Immobility,[8],20%
same,Temperature,[9],-1.5 °C
same,Tail flick latency,[10],1 s
same,Temperature,[11],-0.9 °C
same,Tail flick latency,[12],2.2 s
CCCCCc1cc(O)c2c(c1)OC(C)(C)[C@@H]1CC=C(CN(CCCl)CCCl)CC21 (stereo partly specified),Temperature,[13],<-3.8 °C
same,Temperature,[14],-1.7 °C
same,Spont activity,[15],70 Counts 10min-1
same,Tail flick latency,[16],0.2 s
same,Tail flick latency,[17],-0.6 s
same,Immobility,[4],4%
same,Immobility,[18],<24%
same,Spont activity,[7],56 Counts 10min-1
same,Temperature,[19],-1.5 °C
same,Spont activity,[20],87 Counts 10min-1
same,Tail flick latency,[10],0.7 s
same,Temperature,[11],-0.8 °C
same,Spont activity,[21],<27 Counts 10min-1
same,Tail flick latency,[22],0 s

# From ChEMBL document CHEMBL1124770, “Synthesis and pharmacological evaluation of amino, azido, and nitrogen mustard analogues of 10-substituted cannabidiol and 11- or 12-substituted delta 8-tetrahydrocannabinol” (1990)
